One data set has as its system Blood. Nature of the data set: Inhibition of LPS-stimulated TNFalpha release in human whole blood. In kind it is functional, tissue-based.
The target of data set [1] is T1, Mitogen-activated protein kinase 14 (Homo sapiens, UniProt Q16539). Kind of data set: Displacement of fluorescent ATP competitive ligand from p38alpha.
Data set [2] has as its target Dual specificity mitogen-activated protein kinase kinase 1 (Homo sapiens, UniProt Q02750). Kind of data set: Inhibition of MEK1 by cRaf/mek/Erk cascade assay.
The target of data set [3] is Cyclin-dependent kinase 2 (Homo sapiens, UniProt P24941). Nature of the data set: Inhibition of CDK2.
Data set [4] addresses Macrophage colony-stimulating factor 1 receptor (Homo sapiens, UniProt P07333). Kind of data set: Inhibition of cFMS.
Data set [5] deals with Receptor tyrosine-protein kinase erbB-4 (Homo sapiens, UniProt Q15303). Kind of data set: Inhibition of ErbB4.
Data set [6] has as its target Serine/threonine-protein kinase PLK1 (Homo sapiens, UniProt P53350). Kind of data set: Inhibition of PLK1.
Data set [7] addresses T2, Serine/threonine-protein kinase Sgk1 (Homo sapiens, UniProt O00141).
T2 sequence (O00141 whole entry): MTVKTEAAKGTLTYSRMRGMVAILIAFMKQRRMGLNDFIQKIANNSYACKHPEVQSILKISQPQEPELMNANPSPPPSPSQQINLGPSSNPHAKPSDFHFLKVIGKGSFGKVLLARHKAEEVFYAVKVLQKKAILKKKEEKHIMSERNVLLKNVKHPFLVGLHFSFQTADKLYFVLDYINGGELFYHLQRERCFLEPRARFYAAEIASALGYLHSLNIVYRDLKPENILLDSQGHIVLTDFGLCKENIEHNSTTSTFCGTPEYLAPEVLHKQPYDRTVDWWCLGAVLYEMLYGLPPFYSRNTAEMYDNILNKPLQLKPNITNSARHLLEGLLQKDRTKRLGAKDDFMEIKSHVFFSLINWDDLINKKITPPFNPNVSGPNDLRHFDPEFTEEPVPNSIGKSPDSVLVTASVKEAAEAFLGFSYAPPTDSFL
Nature of the data set: Inhibition of SGK1.

Data set [8] has as its target Vascular endothelial growth factor receptor 2 (Homo sapiens, UniProt P35968). Kind of data set: Inhibition of VEGFR2.
A further data set deals with PBMC. Nature of the data set: Inhibition of LPS-stimulated TNFalpha release in human PBMCs. In kind it is functional, cell-based.
Data set [9] concerns the target Epidermal growth factor receptor (Homo sapiens, UniProt P00533).
Data set [10] can be described thus: Terminal half life in Lewis rat at 1 mg/kg, iv. Further details: dose 1 mg/kg, route intravenous. The format is ADME, organism-based. Conditions: in vivo, read-out: beta t1/2 (converted). An outline of the steps: (§1)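 Male Lewis rats were dosed at 1 mg/kg intravenously and orally, with compound given as a solution in 10% DMSO/70% PEG200/20% water. Blood was collected over 12 h, and parameters were derived from a composite blood sampling profile.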

The nature of data set [11]: AUC ( 0 to 12 hrs) in Lewis rat at 1 mg/kg, po. The settings on record: plasma. Further details: time < 12 hr, dose 1 mg/kg, route oral. The format is ADME, organism-based.
A short description of data set [12]: Volume of distribution at steady state in Lewis rat at 1 mg/kg, iv. Further details: dose 1 mg/kg, route intravenous. The format is ADME, organism-based. Conditions: in vivo, read-out: Vdss. The gist of the method: as §1
Data set [13] is described as follows: Plasma clearance in Lewis rat at 1 mg/kg, iv. The format is ADME, organism-based. Further details: dose 1 mg/kg, route intravenous. The gist of the method:
as §1

Data set [14] can be described thus: Oral bioavailability in Lewis rat at 1 mg/kg. The format is ADME, organism-based. The settings on record: in vivo. An outline of the steps: as §1
In data set [15] the target is T1, Mitogen-activated protein kinase 14. Nature of the data set: Inhibition of p38alpha. An outline of the steps: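 p38α Ki determined by measuring displacement of a fluorescent ATP-competitive inhibitor from the enzyme. Impure products and those giving inconsistent assay results were excluded.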

The values that follow come from ChEMBL document CHEMBL1141712, “Kinase array design, back to front: biaryl amides” (Bioorg Med Chem Lett, 2008).

T1 sequence (Q16539 whole entry): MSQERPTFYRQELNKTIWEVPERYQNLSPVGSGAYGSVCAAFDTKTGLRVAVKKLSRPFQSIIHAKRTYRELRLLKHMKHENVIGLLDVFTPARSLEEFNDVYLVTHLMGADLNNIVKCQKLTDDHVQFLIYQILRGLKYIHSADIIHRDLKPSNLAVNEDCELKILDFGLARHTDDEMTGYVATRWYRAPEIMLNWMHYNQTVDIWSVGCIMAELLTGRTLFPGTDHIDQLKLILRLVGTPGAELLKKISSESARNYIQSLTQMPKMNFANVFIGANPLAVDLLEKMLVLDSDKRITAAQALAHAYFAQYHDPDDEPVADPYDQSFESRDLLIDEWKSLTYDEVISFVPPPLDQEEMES
Sequence of Serine/threonine-protein kinase PLK1 (P53350 whole entry): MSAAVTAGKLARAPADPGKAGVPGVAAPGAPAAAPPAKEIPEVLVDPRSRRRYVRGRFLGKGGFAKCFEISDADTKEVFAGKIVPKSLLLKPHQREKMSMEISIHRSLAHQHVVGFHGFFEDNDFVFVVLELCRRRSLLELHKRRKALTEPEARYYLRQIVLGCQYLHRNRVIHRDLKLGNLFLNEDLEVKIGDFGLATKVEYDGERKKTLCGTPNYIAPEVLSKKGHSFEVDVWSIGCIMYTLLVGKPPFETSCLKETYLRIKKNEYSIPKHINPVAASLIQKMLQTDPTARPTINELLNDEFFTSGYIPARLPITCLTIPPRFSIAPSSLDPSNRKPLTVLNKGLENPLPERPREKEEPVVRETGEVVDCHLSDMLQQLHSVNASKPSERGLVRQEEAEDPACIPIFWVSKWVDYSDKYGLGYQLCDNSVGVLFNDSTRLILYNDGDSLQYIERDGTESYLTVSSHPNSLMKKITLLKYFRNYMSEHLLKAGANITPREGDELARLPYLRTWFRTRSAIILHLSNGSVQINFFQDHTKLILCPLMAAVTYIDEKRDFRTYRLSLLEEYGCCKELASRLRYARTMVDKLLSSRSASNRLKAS
Sequence of Vascular endothelial growth factor receptor 2 (P35968 whole entry): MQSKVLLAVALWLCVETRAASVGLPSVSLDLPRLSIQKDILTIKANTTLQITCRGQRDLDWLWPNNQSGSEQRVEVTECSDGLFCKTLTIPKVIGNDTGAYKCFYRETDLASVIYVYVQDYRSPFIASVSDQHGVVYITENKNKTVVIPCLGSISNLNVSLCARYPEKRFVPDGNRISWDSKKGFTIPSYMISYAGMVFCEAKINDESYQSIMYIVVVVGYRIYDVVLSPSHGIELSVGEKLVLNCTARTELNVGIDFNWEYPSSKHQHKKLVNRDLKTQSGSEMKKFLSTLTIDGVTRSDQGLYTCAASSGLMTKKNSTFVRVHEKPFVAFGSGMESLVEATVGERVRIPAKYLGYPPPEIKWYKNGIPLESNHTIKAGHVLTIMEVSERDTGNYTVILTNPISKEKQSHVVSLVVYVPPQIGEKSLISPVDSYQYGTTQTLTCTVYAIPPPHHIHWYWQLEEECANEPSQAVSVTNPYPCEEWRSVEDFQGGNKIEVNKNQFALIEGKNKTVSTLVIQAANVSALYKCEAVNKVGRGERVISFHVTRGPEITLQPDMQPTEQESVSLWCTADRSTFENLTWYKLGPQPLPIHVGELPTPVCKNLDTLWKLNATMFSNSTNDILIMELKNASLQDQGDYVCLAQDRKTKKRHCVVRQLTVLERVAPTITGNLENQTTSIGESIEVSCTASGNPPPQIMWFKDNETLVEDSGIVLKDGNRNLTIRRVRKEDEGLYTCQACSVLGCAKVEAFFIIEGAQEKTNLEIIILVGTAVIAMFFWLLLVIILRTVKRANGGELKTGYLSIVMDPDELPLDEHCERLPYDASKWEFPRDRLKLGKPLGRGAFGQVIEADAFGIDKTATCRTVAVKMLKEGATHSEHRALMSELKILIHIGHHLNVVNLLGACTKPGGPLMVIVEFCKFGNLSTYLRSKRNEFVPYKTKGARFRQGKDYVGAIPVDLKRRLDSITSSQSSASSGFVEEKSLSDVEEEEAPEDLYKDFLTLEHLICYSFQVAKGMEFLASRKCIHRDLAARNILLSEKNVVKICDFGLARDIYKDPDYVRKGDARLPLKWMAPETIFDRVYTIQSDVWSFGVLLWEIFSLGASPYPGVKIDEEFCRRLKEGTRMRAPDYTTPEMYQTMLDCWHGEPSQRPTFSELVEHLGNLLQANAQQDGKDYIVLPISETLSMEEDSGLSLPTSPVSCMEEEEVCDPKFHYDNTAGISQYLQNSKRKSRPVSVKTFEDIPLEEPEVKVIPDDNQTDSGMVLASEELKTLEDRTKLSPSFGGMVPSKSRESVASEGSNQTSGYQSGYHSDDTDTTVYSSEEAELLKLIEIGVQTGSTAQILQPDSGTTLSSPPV
Sequence of Dual specificity mitogen-activated protein kinase kinase 1 (Q02750 whole entry): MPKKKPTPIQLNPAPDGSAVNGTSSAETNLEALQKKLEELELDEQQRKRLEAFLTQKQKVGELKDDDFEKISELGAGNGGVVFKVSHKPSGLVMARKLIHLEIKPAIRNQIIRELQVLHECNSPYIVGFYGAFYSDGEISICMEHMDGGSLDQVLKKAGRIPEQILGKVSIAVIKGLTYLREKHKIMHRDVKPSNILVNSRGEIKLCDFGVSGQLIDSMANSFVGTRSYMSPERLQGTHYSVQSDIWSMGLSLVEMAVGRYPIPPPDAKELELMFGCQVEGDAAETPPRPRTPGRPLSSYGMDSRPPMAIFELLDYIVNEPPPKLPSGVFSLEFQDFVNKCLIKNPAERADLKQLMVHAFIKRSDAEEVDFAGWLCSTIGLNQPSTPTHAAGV
Sequence of Macrophage colony-stimulating factor 1 receptor (P07333 whole entry): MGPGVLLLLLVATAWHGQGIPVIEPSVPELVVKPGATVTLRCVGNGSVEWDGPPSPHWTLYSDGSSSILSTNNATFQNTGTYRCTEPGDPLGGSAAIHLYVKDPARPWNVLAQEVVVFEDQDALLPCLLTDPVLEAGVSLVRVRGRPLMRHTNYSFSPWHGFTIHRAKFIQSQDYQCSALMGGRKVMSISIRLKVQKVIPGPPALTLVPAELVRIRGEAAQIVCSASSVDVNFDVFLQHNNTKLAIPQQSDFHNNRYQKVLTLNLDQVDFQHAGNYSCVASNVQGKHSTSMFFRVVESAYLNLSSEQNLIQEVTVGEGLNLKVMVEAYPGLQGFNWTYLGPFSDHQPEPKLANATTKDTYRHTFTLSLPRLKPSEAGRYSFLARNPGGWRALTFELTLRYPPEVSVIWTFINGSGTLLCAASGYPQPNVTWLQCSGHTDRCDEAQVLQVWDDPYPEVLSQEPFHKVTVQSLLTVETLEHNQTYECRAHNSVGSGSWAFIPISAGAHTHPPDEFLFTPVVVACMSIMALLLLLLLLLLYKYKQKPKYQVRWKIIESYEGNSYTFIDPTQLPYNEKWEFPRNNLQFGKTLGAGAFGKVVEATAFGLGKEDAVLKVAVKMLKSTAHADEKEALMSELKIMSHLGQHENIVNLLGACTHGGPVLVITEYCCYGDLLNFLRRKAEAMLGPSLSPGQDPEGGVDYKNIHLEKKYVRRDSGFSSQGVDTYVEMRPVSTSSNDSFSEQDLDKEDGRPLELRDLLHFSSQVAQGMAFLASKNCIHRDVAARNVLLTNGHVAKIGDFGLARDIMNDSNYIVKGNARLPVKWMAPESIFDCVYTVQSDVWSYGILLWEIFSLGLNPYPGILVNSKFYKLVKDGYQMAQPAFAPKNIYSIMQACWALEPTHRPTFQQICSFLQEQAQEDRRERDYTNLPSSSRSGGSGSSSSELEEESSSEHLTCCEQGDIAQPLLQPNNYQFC
Sequence of Receptor tyrosine-protein kinase erbB-4 (Q15303 whole entry): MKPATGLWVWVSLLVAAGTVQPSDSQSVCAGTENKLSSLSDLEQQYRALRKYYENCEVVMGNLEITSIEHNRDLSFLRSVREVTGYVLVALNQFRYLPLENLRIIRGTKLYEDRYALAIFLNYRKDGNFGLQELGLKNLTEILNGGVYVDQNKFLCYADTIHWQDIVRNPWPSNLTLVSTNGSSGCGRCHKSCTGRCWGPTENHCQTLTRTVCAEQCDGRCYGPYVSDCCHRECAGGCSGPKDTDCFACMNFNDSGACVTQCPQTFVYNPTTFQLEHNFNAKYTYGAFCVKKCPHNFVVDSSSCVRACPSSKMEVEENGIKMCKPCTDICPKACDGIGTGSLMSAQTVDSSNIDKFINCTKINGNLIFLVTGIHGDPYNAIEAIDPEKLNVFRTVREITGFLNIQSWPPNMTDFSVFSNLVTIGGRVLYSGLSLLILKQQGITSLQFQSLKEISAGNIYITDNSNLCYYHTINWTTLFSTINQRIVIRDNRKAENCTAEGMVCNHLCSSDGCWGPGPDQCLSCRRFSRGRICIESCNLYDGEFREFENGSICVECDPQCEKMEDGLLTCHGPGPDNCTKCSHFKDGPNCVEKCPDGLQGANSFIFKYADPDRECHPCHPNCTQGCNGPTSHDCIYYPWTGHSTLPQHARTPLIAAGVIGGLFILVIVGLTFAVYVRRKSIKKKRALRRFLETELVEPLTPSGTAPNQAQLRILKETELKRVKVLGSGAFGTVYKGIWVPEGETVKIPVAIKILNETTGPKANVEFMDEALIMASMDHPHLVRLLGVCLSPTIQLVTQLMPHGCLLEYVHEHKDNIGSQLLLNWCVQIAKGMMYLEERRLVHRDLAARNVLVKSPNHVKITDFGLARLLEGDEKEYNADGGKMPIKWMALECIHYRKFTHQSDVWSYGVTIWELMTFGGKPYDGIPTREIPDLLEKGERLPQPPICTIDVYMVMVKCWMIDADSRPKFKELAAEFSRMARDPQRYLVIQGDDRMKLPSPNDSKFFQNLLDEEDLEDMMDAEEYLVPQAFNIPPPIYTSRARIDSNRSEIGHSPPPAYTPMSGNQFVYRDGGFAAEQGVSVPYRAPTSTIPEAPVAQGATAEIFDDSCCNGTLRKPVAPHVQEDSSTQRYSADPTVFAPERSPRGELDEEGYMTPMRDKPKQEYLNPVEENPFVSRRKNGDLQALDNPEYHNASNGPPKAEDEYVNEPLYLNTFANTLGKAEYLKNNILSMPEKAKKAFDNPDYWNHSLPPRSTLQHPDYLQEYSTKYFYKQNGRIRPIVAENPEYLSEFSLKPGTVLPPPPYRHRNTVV

The term IC50 denotes the concentration needed to halve the response being measured. Lower therefore signals greater potency. One may read the Ki as the dissociation constant of the complex between target and ligand, obtained from inhibition or displacement. In the case of `Cc1ccc(C(=O)NC2CC2)cc1-c1ccc2c(C3CCNCC3)noc2c1`, the IC50 was 3 µM with Blood; over 50 µM in data set [2]; over 20 µM in data set [3]; over 20 µM in data set [4]; over 25 µM in [5]; over 25 µM in [6]. The IC50 in [7] is over 33 µM; in data set [8], over 20 µM; in the data set on PBMC, 0.2 µM; in [9], over 25 µM. Moreover, in data set [1], the inhibition constant Ki was 0.004 µM.
As a reminder, the AUC(0-t) is exposure summed from dosing to a finite time, without extrapolation to infinity. In general, clearance refers to a measure of how efficiently the substance is removed, as volume per time. A word on the bioavailability: it is the share of a dose that reaches the circulation, judged against a reference dose that is usually intravenous. A higher bioavailability goes with good availability. Regarding `Cc1nnc(-c2ccc(-c3cc(C(=O)NC4CC4)ccc3C)c(C)c2)o1`, the IC50 in the data set with Blood is 1 µM; in data set [2], 20 µM; in [3] it was over 20 µM; in data set [4], over 20 µM; in [6], over 25 µM; in data set [7] it was over 33 µM. The figures for the IC50 (in data set [8]; in the data set on PBMC) were over 20 µM and 0.1 µM, respectively. Further, in data set [10], the half-life was 4.6 h. This molecule also came in with an AUC(0-t) at 12 h in data set [11] of 4180 ng·h/mL. In data set [12], the Vd turned out to be 1.2 L/kg. The same molecule registered a clearance in data set [13] of 3 mL/min/kg. Also, the bioavailability in data set [14] stood at 91%.
The molecule `Cc1ccc(C(=O)Nc2cccc(N3CCOCC3)c2)cc1I` gave a Ki in [15] of over 2 µM.
